From PubChem
Runt-CBFb FRET: inhibitors of RUNX1 Runt–CBFb binding, primary screen, biochemical, FRET, Cerulean-Runt, Venus-CBFb, uHTS. Runt-related transcription factor 1 (Homo sapiens) + Core-binding factor subunit beta …. Cerulean-Runt/Venus-CBFb FRET ratio 530/480, 1 h. inhibition, % at 20 µM. hit rate 0.46% among 220,000. AID 1496, 2009;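 active = inhibition over about 50% at 20 µM in the single-dose screen, limit read from the data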;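 also: 0% = DMSO wells and 100% = excess unlabeled CBFb competitor control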
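Measured by: fluorescence energy transfer, 422 nm excitation, 530/480 nm emission; Assay system: Cerulean-Runt domain; Medium: Tris pH 7.5 buffer with BSA; Measure: loss of energy transfer signal; Controls: 5 µM unlabeled CBFb as full-inhibition high control; Incubation: protein complex preformed 1 h, compound exposure 1 h, room temperature, dark.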
Runt-SMMHC FRET: inhibitors of RUNX1 Runt–CBFb-SMMHC binding, primary screen, biochemical, FRET, Cerulean-Runt, Venus-CBFb-SMMHC, uHTS; inhibition, % at 20 µM; Cerulean-Runt/Venus-CBFb-SMMHC FRET ratio 530/480, 1 h; AID 1434, 2008; hit rate 0.74% among 220,000; Runt-related transcription factor 1 (Homo sapiens) + Core-binding factor subunit beta …;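 active = mean inhibition across duplicate retests at 20 µM reaching about 50%, limit read from the data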;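 also: 0% = DMSO wells and 100% = wells with excess untagged CBFb-SMMHC; inhibitors lower the FRET ratio by blocking Runt binding to CBFb-SMMHC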
RanGTP-Impb inh: inhibitors of RanGTP-importin-beta interaction, primary screen, biochemical, FRET, CFP-Ran, YFP-importin-beta, homogeneous. inhibition, % (test concentration not listed). cell-free CFP-Ran/YFP-importin-beta FRET ratio. hit rate 1.1% among 300,000;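 active = more than half of the replicate wells show a fall in the fluorescence ratio signal beyond about 16%, limit read from the data, passing the limit was not always enough; inconclusive = exactly half of the replicate wells pass the set limit; inactive = fewer than half of replicates pass the limit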;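 also: 0% = DMSO wells and 100% = Ran loaded with GDP instead of GTP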
Hck-Nef inh: inhibitors of Nef-activated human Hck kinase, primary screen, biochemical, Z-Lyte FRET, 384-well, Hck-YEEI | hit rate 0.68% among 220,000 | Recombinant Hck-YEEI plus Nef, Z-Lyte FRET kinase assay | AID 463187, 2010 | inhibition, % at 20 µM;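 active = Hck-Nef kinase inhibition above about 50%, limit read from the data; inactive = inhibition below that limit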;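 also: 0% = DMSO with Hck plus Nef and 100% = Hck alone without Nef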
Target sequence (P08631 whole entry, looked up): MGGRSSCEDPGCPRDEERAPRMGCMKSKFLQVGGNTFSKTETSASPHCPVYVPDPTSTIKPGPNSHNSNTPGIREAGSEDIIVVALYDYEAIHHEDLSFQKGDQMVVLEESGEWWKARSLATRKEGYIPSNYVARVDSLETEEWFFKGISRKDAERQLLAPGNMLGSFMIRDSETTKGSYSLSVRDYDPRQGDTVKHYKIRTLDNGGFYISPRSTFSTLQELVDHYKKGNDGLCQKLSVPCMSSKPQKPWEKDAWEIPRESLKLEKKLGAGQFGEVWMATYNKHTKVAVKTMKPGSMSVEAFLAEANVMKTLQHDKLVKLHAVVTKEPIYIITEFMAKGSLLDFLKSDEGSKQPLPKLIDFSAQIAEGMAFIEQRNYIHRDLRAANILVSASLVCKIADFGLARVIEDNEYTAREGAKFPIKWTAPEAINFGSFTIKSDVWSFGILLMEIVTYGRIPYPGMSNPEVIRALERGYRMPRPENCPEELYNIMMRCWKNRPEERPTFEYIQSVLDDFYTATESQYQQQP
Hck-Nef confirm: retest of Hck:Nef kinase inhibitor hits, confirmation, biochemical, Z-Lyte FRET, 384-well, p-Tyr peptide counterscreen; shares compounds with Hck-Nef inh; hit rate 28% among 1,300; Recombinant Hck-YEEI:Nef, Z-Lyte FRET kinase assay; calls only at 10 µM; AID 463188, 2010;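 active = average inhibition of at least 50%, with Z-scores no higher than 3 in both the phospho-tyrosine peptide and fluorescence counterscreens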
Numbers without * were called inactive; i = inactive; ? = inconclusive; . = no result given; + = active, no number. Compounds with a hit are over-represented: about 1.9% of the library has one in this group of screens.

SMILES	Runt-CBFb FRET	Runt-SMMHC FRET	RanGTP-Impb inh	Hck-Nef inh	Hck-Nef confirm
Cc1cc(O)c(-c2cc(C(=O)Nc3sc4c(c3C(=O)NCc3ccco3)CCC4)[nH]n2)cc1C	-10	-8	?	59*	i
Cc1sc(-n2c(C)cc(/C=C3\SC(=S)NC3=O)c2C)c(C#N)c1C	.	-4	10	71*	i
CCc1nnc(NC(=O)c2sc3nc4c(cc3c2N)CCCCC4)s1	44	.	?	43	.
CC(NC(=O)Cc1ccc(S(=O)(=O)N2CCOCC2)s1)c1ccc(Cl)c(Cl)c1 (stereo unspecified)	.	.	-1	.	.
Cc1nc2c(ccc3nc(NC(=O)C4CC4)sc32)s1	-2	1	6	54*	i
O=C(c1ccc2c3c(cccc13)CC2)C1CCCN(Cc2cccnc2)C1 (stereo unspecified)	-4	-4	-3	17	.
COc1ccc(C#Cc2ccc3c(c2)c(=O)c2ccccc2n3C)cc1	.	.	84*	.	.
CN(C)/C=C1\C(=O)ON=C1c1ccccc1	2	1	-1	23	.
O=C(NN1C(=O)/C(=C/C=C/c2ccco2)SC1=S)c1ccncc1	37	-3	-4	90*	i
CCN1CCN(Cc2ccc(NC(=O)c3ccc(C)c(NC(=O)c4cc(-c5ccc(Br)cc5)n[nH]4)c3)cc2C(F)(F)F)CC1	2	40	3	96*	+
Cn1c(=O)[nH]c(=O)c2c1nc(SCCN1CCCCC1)n2Cc1ccccc1	-1	-1	10	0	.
COc1ccc(-n2c(SCC(=O)NCc3ccco3)nc3sc4c(c3c2=O)CCN(C)C4)cc1	.	.	10	.	.
CC(C)c1nc2cc(C(=O)N3CCNC(=O)C3c3cccc(F)c3)ccc2o1 (stereo unspecified)	.	.	-2	.	.
Cn1c2ccccc2c(=O)c2cc(C#Cc3ccsc3)ccc21	.	.	73*	.	.
O=C(Cn1c2ccc(F)cc2c2nc3n(c(=O)c21)CCS3)Nc1ccccc1C(F)(F)F	-2	-7	1	89*	i
COc1ccc(/C=C/C(=O)N2CCN(C)CC2)cc1S(=O)(=O)N1CCCCC1	2	2	77*	-8	.
CCn1c(=O)c2c(nc3n2CCN3c2ccccc2)n(C)c1=O	0	-5	0	9	.
COCCn1c(C)cc(C(=O)CSc2nc(C)cc(C)c2C#N)c1C	10	58*	8	3	.
O=C1/C(=C/c2ccco2)Oc2c1ccc(O)c2CN1CCCCC1	11	-35	-62	1	.
Cc1ccc(C2=NOC(=O)/C2=C\C=C\c2ccccc2)cc1	4	13	4	56*	i
CCn1c(SCC(=O)NC2CCCCC2)nnc1-c1ccco1	.	.	-2	.	.
COc1ccccc1C(=O)Oc1cc(N)n(S(=O)(=O)c2ccc(C)cc2)n1	-1	-8	1	94*	+
COc1cc(NC(=O)c2cccs2)c(C(=O)OCC(=O)NC(=O)NCc2ccccc2)cc1OC	4	-1	-1	68*	i
CCCSc1ccc(-c2nn(-c3ccccc3)cc2/C=C(/C#N)C(=O)N2CCOCC2)cc1	-14	-9	-1	4	.
Cc1csc2nc(SCC(=O)N3CCN(c4ccccc4)CC3)[nH]c(=O)c12	.	.	1	.	.
SMILES	Runt-CBFb FRET	Runt-SMMHC FRET	RanGTP-Impb inh	Hck-Nef inh	Hck-Nef confirm
Cn1c(/C=C/c2ccc(Cl)cc2)nc2ccccc2c1=O	.	.	20*	.	.
Cc1cccc(NC(=O)Nc2ccc3c(c2)CCC3)c1	.	.	-3	.	.
N#Cc1ncn(-c2ccc(Oc3ccccc3)cc2)c1N	-1	-3	0	74*	i
CCc1ccc2c(c1)C(=O)C(=O)N2CC(=O)Nc1ccc(NC(=O)c2ccccn2)cc1	-7	-7	-4	77*	+
C/C=C\C=C\C(=O)N1CC2(CC(c3cccc(NC(=O)CC(c4ccccc4)c4ccccc4)c3)=NO2)C[C@H]1C(N)=O (stereo partly specified)	4	2	-1	78*	i
Cn1c(SCC(=O)NC2CCCCC2)nnc1-c1ccccc1O	.	.	-6	.	.
CCCN1CCc2c(sc(NC(=O)c3ccc(S(=O)(=O)N(C)c4ccccc4)cc3)c2C(=O)NC)C1	.	.	10	.	.
CCc1nnc(NS(=O)(=O)c2ccc(NC(=S)NC(=O)/C=C/c3ccc(C(C)C)cc3)cc2)s1	-47	-83	-5	65*	+
Cc1cc(C)n(C(=O)/C(C#N)=N/Nc2cc(Cl)cc(Cl)c2)n1	-2	-5	12	11	.
COC(=O)c1cn(CC(=O)N2CCCCCC2)c2ccccc12	-2	-3	3	-8	.
Cc1ccc(S(=O)(=O)N(C)C)cc1NC(=O)C(C)OC(=O)/C=C/c1cccs1 (stereo unspecified)	0	0	4	-6	.
COc1ccc(/C=C(\C#N)C(=O)Nc2ccc3[nH]c(=O)[nH]c3c2)cc1	-3	-5	2	71*	i
Cc1ccc(S(=O)(=O)NCC(=O)NCC(=O)OC(C(=O)NC(N)=O)C(C)C)cc1C (stereo unspecified)	0	-2	-3	20	.
COC(=O)CCC(=O)OC1(C)C(=O)C2=COC(c3ccc(OC)cc3)=CC2=C(Br)C1=O (stereo unspecified)	38	-20	-19	93*	+
CC(=O)c1c(C)[nH]c(C(=O)CSc2nnc(-c3ccco3)n2Cc2ccccc2)c1C	0	4	8	0	.
CCOC(=O)c1c(C)oc2ccc(OC(=O)COc3c(F)c(F)c(F)c(F)c3F)cc12	-3	1	-1	4	.
C=CCSc1nc(N)c2c3c(sc2n1)CN(C)CC3	.	.	19*	.	.
COCCNC(=O)/C(C#N)=C1\N=C(N)c2ccccc21	1	10	0	53*	i
CCC(=C(c1ccc(OC)cc1)c1ccc(OC)cc1)c1cn(CC(O)CN2CCN(C)CC2)c2ccccc12 (stereo unspecified)	-1	0	.	111*	i
Cc1ccc(C(=O)Nc2cccc(C(F)(F)F)c2)cc1NC(=O)c1ccno1	1	0	4	75*	+
Cc1nc(C)n(CC(=O)N2CCCC(C(=O)c3cccc4ccccc34)C2)n1 (stereo unspecified)	2	-2	7	6	.
O=C(O)c1ccccc1C(=O)Nc1nccs1	0	1	-2	1	.
